# Data: ChEMBL document CHEMBL1629581, “Diverse cytomegalovirus UL27 mutations adapt to loss of viral UL97 kinase activity under maribavir” (Antimicrob Agents Chemother, 2009)
# Active and inactive are the calls of the source. No cut-off for these calls is given here.
# How the values were obtained:
# [1] = system: Human betaherpesvirus 5; test: Ratio of EC50 for Human cytomegalovirus T3037 expressing UL27 kinase with L426F mutant gene to EC50 for Human cytomegalovirus T2211 expressing wild type UL27 gene; type: functional
# Method in brief: (§1)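 Each strain's maribavir EC50 comes from a 6-day SEAP yield reduction in human embryonic lung fibroblasts at MOI 0.01 to 0.02, fitted from supernatant chemiluminescence over at least 12 replicates on at least four dates. It is expressed relative to the EC50 of baseline strain T2211 assayed simultaneously on the same setup dates.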
# [2] = system: Human betaherpesvirus 5; test: Antiviral activity against 0.01 to 0.02 MOI of Human cytomegalovirus T2931 expressing UL27 kinase 301 to 311 deletion with frame shift mutation at 311 codon assessed as growth inhibition at day 6 by SEAP yield reduction assay relative to control; type: functional, organism-based
# [3] = system: Human betaherpesvirus 5; test: Antiviral activity against 0.01 to 0.02 MOI of Human cytomegalovirus T2899 expressing wild type UL97 kinase with N289D, D298G, N300G, P307L,V310A, D351N, I367V mutant gene assessed as growth inhibition at day 6 by SEAP yield reduction assay relative to control; type: functional, organism-based
# [4] = system: Human betaherpesvirus 5; test: Antiviral activity against Human cytomegalovirus T3020 expressing UL27 kinase with E22stop gene by SEAP yield reduction assay; type: functional, organism-based; settings: Human betaherpesvirus 5, T3020
# Method in brief: (§2)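 Cell-free virus was put on 6-day-old human embryonic lung fibroblast monolayers at MOI 0.01 to 0.02 and cultured 6 days across a maribavir range (six wells per assay). Supernatant SEAP was read by chemiluminescent substrate, and EC50 was derived by curve fitting. Values are the mean and standard error of at least 12 replicates over at least four dates. T2211 was run alongside on every date.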
# [5] = system: Human betaherpesvirus 5; test: Antiviral activity against Human cytomegalovirus T2767 expressing UL27 kinase with L193Fmutant gene by SEAP yield reduction assay; type: functional, organism-based; settings: Human betaherpesvirus 5, T2767; method in brief: as §2
# [6] = system: Human betaherpesvirus 5; test: Antiviral activity against 0.01 to 0.02 MOI of Human cytomegalovirus T2898 expressing UL27 kinase with W362stop gene N289D, D298G, N300G, P307L, V310A, D351N, I367V mutant gene assessed as growth inhibition at day 6 by SEAP yield reduction assay relative to control; type: functional, organism-based
# [7] = system: Human betaherpesvirus 5; test: Ratio of EC50 for Human cytomegalovirus T2898 expressing UL27 kinase with W362stop gene N289D, D298G, N300G, P307L, V310A, D351N, I367V mutant gene to EC50 for Human cytomegalovirus T2211 expressing wild type UL27 gene; type: functional; method in brief: as §1
# [8] = system: Human betaherpesvirus 5; test: Ratio of EC50 for Human cytomegalovirus T2890 expressing UL97 kinase with V353A mutant gene to EC50 for Human cytomegalovirus T2211 expressing wild type UL27 gene; type: functional; method in brief: as §1
# [9] = system: Human betaherpesvirus 5; test: Antiviral activity against Human cytomegalovirus T2898 expressing UL27 kinase with W362stop gene N289D, D298G, N300G, P307L, V310A, D351N, I367V mutant gene by SEAP yield reduction assay; type: functional, organism-based; settings: Human betaherpesvirus 5, T2898; method in brief: as §2
# [10] = system: Human betaherpesvirus 5; test: Antiviral activity against 0.01 to 0.02 MOI of Human cytomegalovirus T2266 harboring UL97 deletion of 537 through the end mutant gene assessed as growth inhibition at day 6 by SEAP yield reduction assay relative to control; type: functional, organism-based
# [11] = system: Human betaherpesvirus 5; test: Antiviral activity against Human cytomegalovirus T3053 expressing UL27 kinase with V353E mutant gene by SEAP yield reduction assay; type: functional, organism-based; settings: Human betaherpesvirus 5, T3053; method in brief: as §2
# [12] = system: Human betaherpesvirus 5; test: Ratio of EC50 for Human cytomegalovirus T2899 expressing wild type UL27 kinase with N289D, D298G, N300G, P307L,V310A, D351N, I367V mutant gene to EC50 for Human cytomegalovirus T2211 expressing wild type UL27 gene; type: functional; method in brief: as §1
# [13] = system: Human betaherpesvirus 5; test: Antiviral activity against Human cytomegalovirus T3019 expressing UL27 kinase with 218delC mutant gene by SEAP yield reduction assay; type: functional, organism-based; settings: Human betaherpesvirus 5, T3019; method in brief: as §2
# [14] = system: Human betaherpesvirus 5; test: Ratio of EC50 for Human cytomegalovirus T2931 expressing UL27 kinase 301 to 311 deletion with frame shift mutation at 311 codon to EC50 for Human cytomegalovirus T2211 expressing wild type UL27 gene; type: functional; method in brief: as §1
# [15] = system: Human betaherpesvirus 5; test: Ratio of EC50 for Human cytomegalovirus T2867 expressing UL27 kinase with A269T mutant gene to EC50 for Human cytomegalovirus T2211 expressing wild type UL27 gene; type: functional; method in brief: as §1
# [16] = system: Human betaherpesvirus 5; test: Antiviral activity against Human cytomegalovirus T2899 expressing wild type UL27 kinase with N289D, D298G, N300G, P307L,V310A, D351N, I367V mutant gene by SEAP yield reduction assay; type: functional, organism-based; settings: Human betaherpesvirus 5, T2899; method in brief: as §2
# [17] = system: Human betaherpesvirus 5; test: Ratio of EC50 for Human cytomegalovirus T3019 expressing UL27 kinase with 218delC mutant gene to EC50 for Human cytomegalovirus T2211 expressing wild type UL27 gene; type: functional; method in brief: as §1
# [18] = system: Human betaherpesvirus 5; test: Antiviral activity against Human cytomegalovirus clinical T2294 harboring UL97 T409 mutant gene with UL27 E22stop mutant gene by SEAP yield reduction assay relative to wild type; type: functional
# [19] = system: Human betaherpesvirus 5; test: Ratio of EC50 for Human cytomegalovirus T3020 expressing UL27 kinase with E22stop gene to EC50 for Human cytomegalovirus T2211 expressing wild type UL27 gene; type: functional; method in brief: as §1
# [20] = system: Human betaherpesvirus 5; test: Antiviral activity against Human cytomegalovirus T2867 expressing UL27 kinase with A269T mutant gene by SEAP yield reduction assay; type: functional, organism-based; settings: Human betaherpesvirus 5, T2867; method in brief: as §2
# [21] = system: Human betaherpesvirus 5; test: Antiviral activity against Human cytomegalovirus clinical T2294 harboring UL97 T409M mutant gene with UL27 W153R mutant gene by SEAP yield reduction assay relative to wild type; type: functional
# [22] = system: Human betaherpesvirus 5; test: Antiviral activity against 0.01 to 0.02 MOI of Human cytomegalovirus T2867 expressing UL27 kinase with A269T mutant gene assessed as growth inhibition at day 6 by SEAP yield reduction assay relative to control; type: functional, organism-based
# [23] = system: Human betaherpesvirus 5; test: Antiviral activity against Human cytomegalovirus T2890 expressing UL97 kinase with V353A mutant gene by SEAP yield reduction assay; type: functional, organism-based; settings: Human betaherpesvirus 5, T2890; method in brief: as §2
# [24] = system: Human betaherpesvirus 5; test: Antiviral activity against Human cytomegalovirus T2981 expressing UL27 kinase with W153R mutant gene by SEAP yield reduction assay; type: functional, organism-based; settings: Human betaherpesvirus 5, T2981; method in brief: as §2
# [25] = system: Human betaherpesvirus 5; test: Ratio of EC50 for Human cytomegalovirus T3053 expressing UL27 kinase with V353E mutant gene to EC50 for Human cytomegalovirus T2211 expressing wild type UL27 gene; type: functional; method in brief: as §1
# [26] = system: Human betaherpesvirus 5; test: Ratio of EC50 for Human cytomegalovirus T2981 expressing UL27 kinase with W153R mutant gene to EC50 for Human cytomegalovirus T2211 expressing wild type UL27 gene; type: functional; method in brief: as §1
# [27] = system: Human betaherpesvirus 5; test: Antiviral activity against Human cytomegalovirus T2931 expressing UL27 kinase 301 to 311 deletion with frame shift mutation at 311 codon by SEAP yield reduction assay; type: functional, organism-based; settings: Human betaherpesvirus 5, T2931; method in brief: as §2
# [28] = system: Human betaherpesvirus 5; test: Antiviral activity against Human cytomegalovirus clinical T2294 harboring UL97 T409 mutant gene with UL27 V353E mutant gene by SEAP yield reduction assay relative to wild type; type: functional
# [29] = system: Human betaherpesvirus 5; test: Ratio of EC50 for Human cytomegalovirus T2767 expressing UL27 kinase with L193Fmutant gene to EC50 for Human cytomegalovirus T2211 expressing wild type UL27 gene; type: functional; method in brief: as §1
# [30] = system: Human betaherpesvirus 5; test: Antiviral activity against Human cytomegalovirus T3037 expressing UL27 kinase with L426F mutant gene by SEAP yield reduction assay; type: functional, organism-based; settings: Human betaherpesvirus 5, T3037; method in brief: as §2
# [31] = system: Human betaherpesvirus 5; test: Antiviral activity against Human cytomegalovirus T2211 expressing wild type UL27 kinase by SEAP yield reduction assay; type: functional, organism-based; settings: Human betaherpesvirus 5, T2211; method in brief: as §2
# [32] = system: Human betaherpesvirus 5; test: Antiviral activity against Human cytomegalovirus clinical isolate C076 harboring UL97 V353A mutant gene with UL27 del 301 to 311 codon by SEAP yield reduction assay relative to wild type; type: functional
smiles,measurement,setting,value
CC(C)Nc1nc2cc(Cl)c(Cl)cc2n1[C@H]1O[C@@H](CO)[C@H](O)[C@@H]1O [MARIBAVIR],Ratio EC50,[1],2.2
same,inhibition,[2],Active
same,inhibition,[3],Active
same,EC50,[4],190 nM
same,EC50,[5],240 nM
same,inhibition,[6],Active
same,Ratio EC50,[7],2.2
same,Ratio EC50,[8],16
same,EC50,[9],210 nM
same,inhibition,[10],Active
same,EC50,[11],200 nM
same,Ratio EC50,[12],0.9
same,EC50,[13],230 nM
same,Ratio EC50,[14],3.1
same,Ratio EC50,[15],2
same,EC50,[16],84 nM
same,Ratio EC50,[17],2.5
same,fold change (FC),[18],15
same,Ratio EC50,[19],2
same,EC50,[20],190 nM
same,fold change (FC),[21],15
same,inhibition,[22],Active
same,EC50,[23],1480 nM
same,EC50,[24],160 nM
same,Ratio EC50,[25],2.1
same,Ratio EC50,[26],1.7
same,EC50,[27],290 nM
same,fold change (FC),[28],15
same,Ratio EC50,[29],2.6
same,EC50,[30],210 nM
same,EC50,[31],95 nM
same,fold change (FC),[32],15
